Source: ChEMBL document CHEMBL4028865, “Targeted Polypharmacology: Discovery of a Highly Potent Non-Hydroxamate Dual Matrix Metalloproteinase (MMP)-10/-13 Inhibitor” (J Med Chem, 2017)

Experiments:
Collagenase 3 [1] = biological target: T1, Collagenase 3 (Homo sapiens, UniProt P45452); experiment: Inhibition of C-terminal tagged human recombinant MMP13 catalytic domain expressed in Escherichia coli using (5-FAM/QX) FRET peptide as substrate by fluorescence assay
How it was run: (§1)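 IC50 from 10 concentrations in 3-fold dilution, starting at 10 μM or 100 μM, with two to six replicates. Run only for compounds leaving under 20% residual activity at 10 μM. Fluorescence read-out of QXL520/5-FAM FRET peptide cleavage in 50 mM HEPES pH 7.5, 10 mM CaCl₂, 0.01% Brij-35 and 0.1 mg/ml BSA. Four-parameter least-squares fit; GM6001 as control.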

Collagenase 3 [2] = biological target: T1, Collagenase 3; experiment: Inhibition of C-terminal tagged human recombinant MMP13 catalytic domain expressed in Escherichia coli assessed as residual activity at 10 uM using (5-FAM/QX) FRET peptide as substrate by fluorescence assay relative to control
How it was run: (§2)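 Residual enzyme activity read at a single 10 μM inhibitor concentration, in duplicate. Fluorescence assay on cleavage of the QXL520/5-FAM FRET peptide. Buffer was 50 mM HEPES pH 7.5 with 10 mM CaCl₂, 0.01% Brij-35 and 0.1 mg/ml BSA. GM6001 served as control inhibitor. Same assay system as the IC50 determinations.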

Stromelysin-2 [3] = biological target: T2, Stromelysin-2 (Homo sapiens, UniProt P09238); experiment: Inhibition of MMP10 (unknown origin) assessed using (5-FAM/QX) FRET peptide as substrate by fluorescence assay; how it was run: as §1
Target sequence in this assay (P09238 whole entry): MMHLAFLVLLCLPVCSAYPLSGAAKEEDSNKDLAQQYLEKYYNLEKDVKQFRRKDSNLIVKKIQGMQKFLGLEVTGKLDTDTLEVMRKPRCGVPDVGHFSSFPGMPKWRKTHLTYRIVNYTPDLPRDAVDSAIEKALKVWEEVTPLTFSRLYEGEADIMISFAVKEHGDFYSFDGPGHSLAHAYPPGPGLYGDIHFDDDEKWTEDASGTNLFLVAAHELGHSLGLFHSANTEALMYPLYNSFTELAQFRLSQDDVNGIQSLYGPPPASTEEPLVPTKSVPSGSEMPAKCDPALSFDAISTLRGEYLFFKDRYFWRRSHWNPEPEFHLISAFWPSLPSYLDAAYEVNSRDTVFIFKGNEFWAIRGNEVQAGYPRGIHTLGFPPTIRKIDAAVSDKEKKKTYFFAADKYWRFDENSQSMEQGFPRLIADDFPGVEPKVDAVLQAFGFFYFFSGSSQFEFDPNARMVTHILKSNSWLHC

Stromelysin-2 [4] = biological target: T2, Stromelysin-2; experiment: Inhibition of MMP10 (unknown origin) assessed as residual activity at 10 uM using (5-FAM/QX) FRET peptide as substrate by fluorescence assay relative to control; how it was run: as §2
Target sequence in this assay (P09238 99-476 limits assumed): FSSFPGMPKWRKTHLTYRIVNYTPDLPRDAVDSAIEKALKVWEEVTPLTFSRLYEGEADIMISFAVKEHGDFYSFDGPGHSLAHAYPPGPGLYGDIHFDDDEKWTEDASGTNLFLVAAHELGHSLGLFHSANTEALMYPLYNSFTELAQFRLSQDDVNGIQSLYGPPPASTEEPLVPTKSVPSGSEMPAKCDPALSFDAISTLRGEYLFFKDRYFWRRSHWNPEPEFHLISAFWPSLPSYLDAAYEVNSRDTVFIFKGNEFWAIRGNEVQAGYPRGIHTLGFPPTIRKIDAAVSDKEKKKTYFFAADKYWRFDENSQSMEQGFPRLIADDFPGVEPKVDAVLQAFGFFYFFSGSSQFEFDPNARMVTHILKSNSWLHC

[5] = biological target: Neutrophil collagenase (Homo sapiens) (UniProt P22894); experiment: Inhibition of MMP8 (unknown origin) assessed as residual activity at 10 uM using (5-FAM/QX) FRET peptide as substrate by fluorescence assay relative to control; how it was run: as §2
Neutrophil collagenase (Homo sapiens), sequence (P22894 101-467 limits assumed): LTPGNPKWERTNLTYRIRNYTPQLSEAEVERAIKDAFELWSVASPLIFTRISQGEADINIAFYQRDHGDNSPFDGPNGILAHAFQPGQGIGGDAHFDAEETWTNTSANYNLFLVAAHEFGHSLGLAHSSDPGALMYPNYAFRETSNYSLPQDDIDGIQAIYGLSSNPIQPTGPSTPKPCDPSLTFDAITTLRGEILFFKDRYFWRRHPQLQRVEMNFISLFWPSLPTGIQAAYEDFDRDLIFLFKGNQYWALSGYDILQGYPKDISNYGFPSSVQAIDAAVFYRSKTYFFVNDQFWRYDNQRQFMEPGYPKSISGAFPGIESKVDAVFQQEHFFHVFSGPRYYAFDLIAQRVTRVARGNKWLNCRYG

[6] = biological target: Matrix metalloproteinase-14 (Homo sapiens) (UniProt P50281); experiment: Inhibition of C-terminal tagged human recombinant MMP14 catalytic domain expressed in Escherichia coli assessed as residual activity at 10 uM using (5-FAM/QX) FRET peptide as substrate by fluorescence assay relative to control; how it was run: as §2
[7] = biological target: Matrix metalloproteinase-9 (Homo sapiens) (UniProt P14780); experiment: Inhibition of MMP9 (unknown origin) assessed as residual activity at 10 uM using (5-FAM/QX) FRET peptide as substrate by fluorescence assay relative to control; how it was run: as §2
Matrix metalloproteinase-9 (Homo sapiens), sequence (P14780 whole entry, the tested form may be a part): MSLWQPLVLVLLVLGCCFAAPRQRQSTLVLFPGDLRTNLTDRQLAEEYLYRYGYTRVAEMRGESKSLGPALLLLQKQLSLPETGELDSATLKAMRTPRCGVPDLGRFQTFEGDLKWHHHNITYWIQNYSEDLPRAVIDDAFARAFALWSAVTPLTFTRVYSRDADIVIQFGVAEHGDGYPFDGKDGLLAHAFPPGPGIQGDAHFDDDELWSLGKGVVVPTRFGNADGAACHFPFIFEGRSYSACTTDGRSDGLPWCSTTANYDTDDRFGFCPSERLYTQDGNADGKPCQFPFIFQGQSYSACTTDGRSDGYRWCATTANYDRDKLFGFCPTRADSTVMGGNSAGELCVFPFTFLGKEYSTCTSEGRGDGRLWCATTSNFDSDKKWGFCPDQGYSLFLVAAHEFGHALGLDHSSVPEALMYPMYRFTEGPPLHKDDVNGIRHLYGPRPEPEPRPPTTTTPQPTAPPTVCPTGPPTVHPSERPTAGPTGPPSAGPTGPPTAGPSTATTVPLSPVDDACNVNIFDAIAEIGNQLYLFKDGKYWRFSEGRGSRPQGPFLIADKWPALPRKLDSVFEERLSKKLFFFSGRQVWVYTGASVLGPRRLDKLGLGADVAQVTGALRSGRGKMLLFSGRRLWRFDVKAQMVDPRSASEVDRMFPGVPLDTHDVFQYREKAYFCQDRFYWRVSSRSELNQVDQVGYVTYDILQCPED

[8] = biological target: Stromelysin-1 (Homo sapiens) (UniProt P08254); experiment: Inhibition of C-terminal tagged human recombinant MMP3 catalytic domain expressed in Escherichia coli assessed as residual activity at 10 uM using (5-FAM/QX) FRET peptide as substrate by fluorescence assay relative to control; how it was run: as §2
Stromelysin-1 (Homo sapiens), sequence (P08254 100-477 limits assumed): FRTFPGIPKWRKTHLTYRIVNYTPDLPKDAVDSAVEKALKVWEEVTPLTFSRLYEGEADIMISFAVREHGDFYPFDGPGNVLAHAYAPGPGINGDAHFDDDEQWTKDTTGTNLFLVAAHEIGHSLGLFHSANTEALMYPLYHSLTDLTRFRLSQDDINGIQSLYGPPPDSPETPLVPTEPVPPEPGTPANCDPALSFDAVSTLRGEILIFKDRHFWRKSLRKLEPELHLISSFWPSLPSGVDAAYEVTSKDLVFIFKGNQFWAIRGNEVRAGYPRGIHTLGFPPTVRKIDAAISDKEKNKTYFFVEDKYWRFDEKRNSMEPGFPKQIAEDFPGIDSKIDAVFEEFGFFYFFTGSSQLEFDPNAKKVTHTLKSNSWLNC

[9] = biological target: Macrophage metalloelastase (Homo sapiens) (UniProt P39900); experiment: Inhibition of C-terminal tagged human recombinant MMP12 catalytic domain expressed in Escherichia coli assessed as residual activity at 10 uM using (5-FAM/QX) FRET peptide as substrate by fluorescence assay relative to control; how it was run: as §2
Macrophage metalloelastase (Homo sapiens), sequence (P39900 106-470 limits assumed): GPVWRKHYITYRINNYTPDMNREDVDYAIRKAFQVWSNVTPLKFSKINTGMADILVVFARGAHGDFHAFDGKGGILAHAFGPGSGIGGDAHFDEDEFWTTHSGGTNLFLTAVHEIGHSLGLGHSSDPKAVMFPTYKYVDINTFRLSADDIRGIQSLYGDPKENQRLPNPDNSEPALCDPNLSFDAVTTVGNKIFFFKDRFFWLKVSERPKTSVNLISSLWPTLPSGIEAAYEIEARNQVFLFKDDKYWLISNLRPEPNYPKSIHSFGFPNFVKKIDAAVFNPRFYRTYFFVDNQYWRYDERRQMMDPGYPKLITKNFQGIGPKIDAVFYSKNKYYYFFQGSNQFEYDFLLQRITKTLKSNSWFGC

[10] = biological target: 72 kDa type IV collagenase (Homo sapiens) (UniProt P08253); experiment: Inhibition of C-terminal tagged human recombinant MMP2 catalytic domain expressed in Escherichia coli assessed as residual activity at 10 uM using (5-FAM/QX) FRET peptide as substrate by fluorescence assay relative to control; how it was run: as §2
72 kDa type IV collagenase (Homo sapiens), sequence (P08253 110-660 limits assumed): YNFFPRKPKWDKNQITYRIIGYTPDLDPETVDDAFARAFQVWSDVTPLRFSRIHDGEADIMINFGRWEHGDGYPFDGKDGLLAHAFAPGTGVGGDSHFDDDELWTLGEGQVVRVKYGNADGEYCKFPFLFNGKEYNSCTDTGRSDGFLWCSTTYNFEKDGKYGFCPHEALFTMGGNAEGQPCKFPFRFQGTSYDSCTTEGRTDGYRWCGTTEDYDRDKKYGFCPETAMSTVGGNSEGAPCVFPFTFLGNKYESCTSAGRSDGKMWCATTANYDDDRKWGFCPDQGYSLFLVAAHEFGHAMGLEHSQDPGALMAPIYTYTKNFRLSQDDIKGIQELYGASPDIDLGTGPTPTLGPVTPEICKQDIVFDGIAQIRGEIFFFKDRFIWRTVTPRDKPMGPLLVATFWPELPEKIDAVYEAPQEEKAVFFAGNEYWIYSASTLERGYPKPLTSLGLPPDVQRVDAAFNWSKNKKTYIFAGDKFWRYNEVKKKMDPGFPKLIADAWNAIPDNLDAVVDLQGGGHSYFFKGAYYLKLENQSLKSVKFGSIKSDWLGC

[11] = biological target: T3, Interstitial collagenase (Homo sapiens) (UniProt P03956); experiment: Inhibition of MMP1 (unknown origin) assessed as residual activity at 10 uM using (5-FAM/QX) FRET peptide as substrate by fluorescence assay relative to control; how it was run: as §2
T3 sequence (whole entry): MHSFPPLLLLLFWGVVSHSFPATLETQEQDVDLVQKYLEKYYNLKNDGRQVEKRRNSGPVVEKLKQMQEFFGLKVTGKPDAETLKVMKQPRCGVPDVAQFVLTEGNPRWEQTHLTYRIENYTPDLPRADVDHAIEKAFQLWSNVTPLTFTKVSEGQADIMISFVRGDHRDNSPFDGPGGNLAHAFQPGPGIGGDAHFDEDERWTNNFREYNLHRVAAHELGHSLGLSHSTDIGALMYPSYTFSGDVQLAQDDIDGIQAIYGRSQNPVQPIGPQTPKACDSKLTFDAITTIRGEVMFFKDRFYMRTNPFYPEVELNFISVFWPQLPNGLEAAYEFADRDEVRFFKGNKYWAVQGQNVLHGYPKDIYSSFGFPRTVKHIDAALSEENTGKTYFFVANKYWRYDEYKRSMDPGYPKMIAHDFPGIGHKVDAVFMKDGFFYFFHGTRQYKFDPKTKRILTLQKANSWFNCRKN

[12] = biological target: T4, Matrilysin (Homo sapiens) (UniProt P09237); experiment: Inhibition of C-terminal tagged human recombinant MMP7 catalytic domain expressed in Escherichia coli assessed as residual activity at 10 uM using (5-FAM/QX) FRET peptide as substrate by fluorescence assay relative to control; how it was run: as §2
T4 sequence (whole entry): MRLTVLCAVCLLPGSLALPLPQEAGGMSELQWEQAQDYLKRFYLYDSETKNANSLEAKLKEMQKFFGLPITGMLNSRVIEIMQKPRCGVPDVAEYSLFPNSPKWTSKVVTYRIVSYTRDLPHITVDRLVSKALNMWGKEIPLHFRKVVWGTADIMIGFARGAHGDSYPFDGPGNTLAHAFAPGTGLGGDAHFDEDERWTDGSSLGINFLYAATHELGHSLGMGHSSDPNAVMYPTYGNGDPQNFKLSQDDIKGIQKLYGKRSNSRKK

SMILES	IC50 (Collagenase 3 [1]; read-out: IC50) [nM]	IC50 (Collagenase 3 [1]; read-out: pIC50 (converted)) [nM]	Activity (Collagenase 3 [2]) [%]	IC50 (Stromelysin-2 [3]; read-out: IC50) [nM]	IC50 (Stromelysin-2 [3]; read-out: pIC50 (converted)) [nM]	Activity (Stromelysin-2 [4]) [%]	further results
COc1cc(CNC(=O)C#Cc2cn(Cc3ccc(C(=O)N(C)C)cc3)c(=O)[nH]c2=O)ccc1F	89	70.8 to 110	1.4	243	186 to 589	7.1	
COc1cc(CNC(=O)C#Cc2cn(Cc3ccc(C(N)=O)cc3)c(=O)[nH]c2=O)ccc1F	111	77.6 to 162	4.4	1210	4790 to 18200	13.9	
COc1cc(CNC(=O)C#Cc2cn(Cc3ccc(C(=O)N[C@H](C)C(=O)O)cc3)c(=O)[nH]c2=O)ccc1F			0.4			26.6	
COc1cc(CNC(=O)C#Cc2cn(Cc3ccc(C(=O)N4CCC[C@@H]4C(=O)O)cc3)c(=O)[nH]c2=O)ccc1F			1.9			68.9	
O=C(O)CCCOc1cccc(CNC(=O)C#Cc2cn(Cc3ccc(C(=O)O)cc3)c(=O)[nH]c2=O)c1				8400			
CNC(=O)c1ccc(Cn2cc(C#CC(=O)NCc3ccc(F)c(OC)c3)c(=O)[nH]c2=O)cc1	86	67.6 to 112	7.5	635	479 to 832	15.4	
COc1cc(CNC(=O)C#Cc2cn(Cc3ccc(C(=O)NC(C)(C)C)cc3)c(=O)[nH]c2=O)ccc1F			13.3			55.7	
COC(=O)c1ccc(Cn2cc(C#CC(=O)NCc3ccc(F)c(OC)c3)c(=O)[nH]c2=O)cc1	128	100 to 158	4.6	506	457 to 562	18	
COc1cc(CNC(=O)C#Cc2cn(Cc3ccc(C(=O)N[C@@H](CO)C(=O)O)cc3)c(=O)[nH]c2=O)ccc1F	14	7.76 to 15.1	0.8	705	501 to 832	10.4	
COc1cc(CNC(=O)C#Cc2cn(Cc3ccc(C(=O)NCCO)cc3)c(=O)[nH]c2=O)ccc1F	58	44.7 to 72.4	2.6	347	275 to 398	14.2	
COC(=O)[C@H](CO)NC(=O)c1ccc(Cn2cc(C#CC(=O)NCc3ccc(F)c(OC)c3)c(=O)[nH]c2=O)cc1			3.9			21.9	
COc1cc(CNC(=O)C#Cc2cn(Cc3ccc(C(=O)NC4CC4)cc3)c(=O)[nH]c2=O)ccc1F			5.9			30.8	
COc1cc(CNC(=O)C#Cc2cn(Cc3ccc(C(=O)N[C@H](CO)C(=O)O)cc3)c(=O)[nH]c2=O)ccc1F			5.6			77	
COc1cccc(CNC(=O)c2nc3scc(COCc4ccc(C(=O)O)cc4)c3c(=O)[nH]2)c1 [T-26c]	0.19	0.138 to 0.275		358	309 to 407		
COc1cc(CNC(=O)C#Cc2cn(Cc3ccc(S(=O)(=O)N4CCOCC4)cc3)c(=O)[nH]c2=O)ccc1F	66	16.2 to 36.3	1.2	1930	759 to 1700	15.7	
CNS(=O)(=O)c1ccc(Cn2cc(C#CC(=O)NCc3ccc(F)c(OC)c3)c(=O)[nH]c2=O)cc1	35	25.7 to 40.7	1.8	531	407 to 676	12.8	
COc1cc(CNC(=O)C#Cc2cn(Cc3ccc(C(=O)N[C@@H](C)C(=O)O)cc3)c(=O)[nH]c2=O)ccc1F			0.8			28.5	
COc1cc(CNC(=O)C#Cc2cn(Cc3ccc(S(=O)(=O)N(C)C)cc3)c(=O)[nH]c2=O)ccc1F			5.8			47.9	
COc1cc(CNC(=O)C#Cc2cn(Cc3ccc(C(=O)NC(C)C)cc3)c(=O)[nH]c2=O)ccc1F			14.2			56.6	
COC(=O)CNS(=O)(=O)c1ccc(Cn2cc(C#CC(=O)NCc3ccc(F)c(OC)c3)c(=O)[nH]c2=O)cc1	32	15.1 to 34.7	2.1	485	245 to 437	14.3	
COc1cc(CNC(=O)C#Cc2cn(Cc3ccc(S(N)(=O)=O)cc3)c(=O)[nH]c2=O)ccc1F	258	204 to 324	3.9	7380	4790 to 18200	19.1	
COC(=O)CNC(=O)c1ccc(Cn2cc(C#CC(=O)NCc3ccc(F)c(OC)c3)c(=O)[nH]c2=O)cc1			12.2			52.8	
COc1cc(CNC(=O)C#Cc2cn(Cc3ccc(S(=O)(=O)NC4CC4)cc3)c(=O)[nH]c2=O)ccc1F	14	10.2 to 11.7	2.2	110	67.6 to 112	19.6	
COc1cc(CNC(=O)C#Cc2cn(Cc3ccc(S(=O)(=O)NC(C)C)cc3)c(=O)[nH]c2=O)ccc1F	25	15.1 to 34.7	2.2	147	67.6 to 141	10.2	
COc1cc(CNC(=O)C#Cc2cn(Cc3ccc(-c4cnco4)cc3)c(=O)[nH]c2=O)ccc1F	5	3.63 to 5.5	0.4	31	24.5 to 29.5	2.8	Activity [5]: 96.7%; Activity [6]: 97.6%; Activity [7]: 97.8%; Activity [8]: 37.3%; Activity [9]: 88.5%; Activity [10]: 100%; Activity [11]: 100%; Activity [12]: 87.1%
COc1cc(CNC(=O)C#Cc2cn(Cc3ccc(C(=O)NCC(=O)O)cc3)c(=O)[nH]c2=O)ccc1F			5.1			68.6	
COC(=O)[C@H](C)NC(=O)c1ccc(Cn2cc(C#CC(=O)NCc3ccc(F)c(OC)c3)c(=O)[nH]c2=O)cc1	149	102 to 195	2.5	751	490 to 1070	15.5	
COC(=O)[C@H]1CCCN1C(=O)c1ccc(Cn2cc(C#CC(=O)NCc3ccc(F)c(OC)c3)c(=O)[nH]c2=O)cc1	175	209 to 219	1.8	2050	1260 to 4900	17.5	
COc1cc(CNC(=O)C#Cc2cn(Cc3ccc(S(=O)(=O)NC(C)(C)C)cc3)c(=O)[nH]c2=O)ccc1F	26	12 to 20.9	1.7	131	51.3 to 141	6.9	
